Measured values of several laboratories.
Compare with care: the assays were run in different laboratories.
PDE1C: Dual specificity calcium/calmodulin-dependent 3',5'-cyclic nucleotide phosphodiesterase 1C (PDE1C, Homo sapiens, UniProt Q14123)
HDAC5: Histone deacetylase 5 (HDAC5, Homo sapiens, UniProt Q9UQL6)
A disintegrin and metalloproteinase with thrombospondin motifs 7: A disintegrin and metalloproteinase with thrombospondin motifs 7 (Homo sapiens, UniProt Q9UKP4)
F11: Coagulation factor XI (F11, Homo sapiens, UniProt P03951)

Compound	target	assay	conditions	IC50 [nM]
Cc1cc2c(c(=O)[nH]1)C(=O)O/C2=C\c1ccccc1OCC1CC1	PDE1C	enzyme activity, inhibitor, radiometric	–	190
COc1ccc(C[C@H]2COC(=O)[C@@H]2Cc2ccc(OCC(=O)Nc3ccc(C(=O)Nc4ccccc4N)cc3)c(OC)c2)cc1OC	HDAC5	enzyme activity, inhibitor	–	> 10000
CCCC(=O)NCCCN1CCc2c([nH]c3ccc(Cl)cc23)C1	Sodium-dependent dopamine transporter (SLC6A3, Homo sapiens, UniProt Q01959, F155Y)	transporter uptake, inhibitor	–	18200
O=C(NO)c1cncc(OS(=O)(=O)Oc2ccc3ccccc3c2)c1	HDAC5	enzyme activity, inhibitor, fluorescence	–	8200
Cn1nccc1[C@]1(CNC(=O)c2ccccc2-c2ccc(C(F)(F)F)cc2)NC(=O)NC1=O	A disintegrin and metalloproteinase with thrombospondin motifs 7	enzyme activity, inhibitor, FRET	–	12
O=C(/C=C/c1ccc(O)c2oc(-c3ccc(O)c(O)c3)cc12)O[C@H](Cc1ccc(O)c(O)c1)C(=O)O	YTH domain-containing family protein 2 (YTHDF2, Homo sapiens, UniProt Q9Y5A9)	ligand displacement, FP	–	6000
Cc1cc2c(c(=O)[nH]1)C(=O)O/C2=C\c1ccc(F)cc1OC(C)C	PDE1C	enzyme activity, inhibitor, radiometric	–	709
Cn1nccc1[C@]1(CNC(=O)c2ccc(Cl)c(F)c2-c2ccc(C(F)(F)F)cc2)NC(=O)NC1=O	A disintegrin and metalloproteinase with thrombospondin motifs 7	enzyme activity, inhibitor, FRET	–	3.2
O=c1oc(-c2ccco2)nc2ccccc12	F11	enzyme activity, inhibitor, absorbance	pH 7.4	> 50000
Cc1cc2c(c(=O)[nH]1)C(=O)O/C2=C\c1cc(F)ccc1OCCN1CCOCC1	PDE1C	enzyme activity, inhibitor, radiometric	–	31
O=C1NC(=O)[C@](CNC(=O)c2cnn(-c3ccc(F)cc3)n2)(C2CC2)N1	A disintegrin and metalloproteinase with thrombospondin motifs 7	enzyme activity, inhibitor, FRET	–	25.6
O=c1oc(-c2cccnc2)nc2ccccc12	F11	enzyme activity, inhibitor, absorbance	pH 7.4	> 50000
Cn1nccc1[C@]1(CNC(=O)c2ccc(C(F)(F)F)c(F)c2-c2ccc(C(F)(F)F)cc2)NC(=O)NC1=O	A disintegrin and metalloproteinase with thrombospondin motifs 7	enzyme activity, inhibitor, FRET	–	9.5
O=C(NO)c1cncc(OS(=O)(=O)Oc2ccc(-n3ccnc3)cc2)c1	HDAC5	enzyme activity, inhibitor, fluorescence	–	3560
CCOc1ccccc1/C=C1\OC(=O)c2c1cc(C)[nH]c2=O	PDE1C	enzyme activity, inhibitor, radiometric	–	147
